Data reported in ChEMBL document CHEMBL4699644, “Discovery of a potent dual inhibitor of wild-type and mutant respiratory syncytial virus fusion proteins through the modulation of atropisomer interconversion properties” (Bioorg Med Chem, 2020).

Assays:
[1] = system: CYP3A; experiment: Inhibition of human liver microsomes CYP3A at 10 uM using testosterone as substrate in presence of NADPH preincubated for 30 mins followed by substrate addition and measured after 10 mins by LC/MS analysis; format: ADME, Microsome; conditions: probe testosterone, time 40 min
Procedure, shortened: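 Compound preincubated 0 or 30 min at 37 °C with human liver microsomes (0.5 mg protein/mL) in sodium–potassium phosphate buffer pH 7.4 with NADPH-regenerating system. Then diluted 10-fold into secondary buffer with testosterone 250 μM plus NADPH-regenerating system and incubated 10 min. Stopped with acetonitrile containing internal standard, centrifuged, LC-MS/MS. Value is the difference in % inhibition between 0- and 30-min preincubation.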

[2] = Protein binding in mouse plasma at 1 ug/ml incubated for 4 hrs by LC-MS analysis; format: ADME, cell-free; conditions: at 1 µg/mL, read-out: PPB (converted)
Procedure, shortened: (§1)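 Equilibrium dialysis with 12–14 kDa cutoff membrane. Compound dissolved in DMSO and spiked into blank plasma at 1 μg/mL final. Plasma dialysed against phosphate buffer pH 7.4 at 37 °C, 5% CO2, 4 h. Compound in plasma and buffer measured by LC-MS/MS and % bound calculated.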

[3] = Protein binding in human plasma at 1 ug/ml incubated for 4 hrs by LC-MS analysis; format: ADME, cell-free; conditions: at 1 µg/mL, read-out: PPB (converted); procedure, shortened: as §1
[4] = Permeability of compound incubated for 4 hrs by PAMPA assay; format: ADME; conditions: read-out: permeability
Procedure, shortened: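 Artificial membrane permeation run 4 h at room temperature and quantified by UV plate reader. Apparent permeability calculated at pH 6.2.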

Structure (SMILES)	inhibition at 10 min, 10 µM [1] [%]	fraction unbound at 4 h, 1 ug/ml [2]	fraction unbound at 4 h, 1 ug/ml [3]	Papp at 4 h [4] [×10⁻⁶ cm/s]
CN1CCNC(=O)COc2ccc(Cl)cc2C(=O)N2CCCC[C@H]2c2cc3nc([C@H]4C[C@H](O)C4)cc1n3n2	-1.4	0.145	0.093	–
CN1CCNC(=O)COc2ccc(F)cc2C(=O)N2CCCC[C@H]2c2cc3nc(N4CC(N)C4)cc1n3n2	–	–	–	3.3
CN1CCNC(=O)COc2ccc(F)cc2C(=O)N2CCCC[C@H]2c2cc3nc([C@H]4C[C@H](O)C4)cc1n3n2	0.4	–	–	27
CN1CCNC(=O)COc2ccc(F)cc2C(=O)N2CCCC[C@H]2c2cc3nc(N4CC(O)C4)cc1n3n2	–	–	–	8
CN1CCNC(=O)COc2ccc(F)cc2C(=O)N2CCCC[C@H]2c2cc3nc([C@H]4C[C@@H](O)C4)cc1n3n2	–	–	–	28
Cc1ccc2c(c1)C(=O)N1CCCC[C@H]1c1cc3nc([C@H]4C[C@H](O)C4)cc(n3n1)N(C)CCNC(=O)CO2	57	0.222	0.112	–

Continued, values first:

inhibition at 10 min, 10 µM [1] [%]	fraction unbound at 4 h, 1 ug/ml [2]	fraction unbound at 4 h, 1 ug/ml [3]	Papp at 4 h [4] [×10⁻⁶ cm/s]	Structure (SMILES)
-2.9	–	–	–	CN1CCNC(=O)COc2ccc(Cl)cc2C(=O)N2CCCCC2c2cc3nc(N4CCC4)cc1n3n2 (stereo unspecified)
-4.7	0.02	0.13	80	CN1CCNC(=O)COc2ccc(F)cc2C(=O)N2CCCC[C@H]2c2cc3nc(N4CCC4)cc1n3n2
60.1	0.031	0.064	–	Cc1ccc2c(c1)C(=O)N1CCCCC1c1cc3nc(N4CCC4)cc(n3n1)N(C)CCNC(=O)CO2 (stereo unspecified)
–	–	–	5.9	CNC1CN(c2cc3n4nc(cc4n2)[C@@H]2CCCCN2C(=O)c2cc(F)ccc2OCC(=O)NCCN3C)C1
–	–	–	0.3	CN1CCNC(=O)COc2ccc(F)cc2C(=O)N2CCCC[C@H]2c2cc3nc(N4CC[C@H](N)C4)cc1n3n2
